M1 ag: agonists of M1 muscarinic receptor | CHO-M1 cells, Fluo-4 calcium fluorescence, agonist mode; stronger effect = higher value | B-score at 10 µM | 64,000 tested, 3% active | AID 626;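 active means fluorescence rise, raw or as B-score row- and column-corrected plate score, outside the 99.7% band of its plate's samples, either direction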
HEK293 NFkB inh: inhibitors of the PMA/ionomycin-induced NF-kB reporter in HEK293 cells | HEK-293 NF-kB luciferase reporter, luminescence | AID 465 | 62,000 tested, 0.21% active | inhibition, % at 3 µM;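 active means inhibition above the mean of all tested compounds plus 3 SD, cut at about 40% in these data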
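System – HEK-293 cells with stable firefly luciferase reporter driven by four HIV NF-kB elements · Doses – one dose, 3 µM · Schedule – 1 h compound pre-incubation, 16 h PMA/ionomycin at 37 °C · Technique – luminescence from luciferase substrate reagent · Measure – percent inhibition normalized per plate to DMSO and reference-inhibitor controls · Replicates – tested once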
M1 antagonist: blocks the rat M1 muscarinic receptor response to acetylcholine; P08482; CHO-M1 cells, Fluo-4 calcium, ACh EC80 antagonist mode; stronger effect = lower value; B-score at 10 µM; 64,000 tested, 3.4% active;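 active means calcium fluorescence response, raw or row-and-column corrected B-score, differing from the plate sample mean either way at a set confidence level, mostly lower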
MKP-1 inh: inhibitors of human MKP-1 phosphatase | recombinant MKP-1, OMFP hydrolysis fluorescence | inhibition, %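 (compounds tested at a single concentration somewhere between 10 and 100 µM)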 | 65,000 tested, 0.15% active;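 active means inhibition above about 50%, limit read from the data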
HER2 expr 66K: lowers expression of human Her2 kinase | P04626 | SKBR-3 HER2 protein level, AlphaScreen, 18-24 h; stronger effect = lower value | HER2 level % of control, % at 10 µM | 65,000 tested, 0.69% active | AID 645;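 active means HER2 level under 5% of the carrier-only control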
Cdc25B block: human M-phase inducer phosphatase 2 inhibition; P30305; recombinant Cdc25B, OMFP fluorescence Ex485/Em525; inhibition, %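 (compounds tested at 10 µM final in the well)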; 65,000 tested, 0.1% active; in the data active means inhibition above about 50%
Target sequence (P30305 whole entry, looked up): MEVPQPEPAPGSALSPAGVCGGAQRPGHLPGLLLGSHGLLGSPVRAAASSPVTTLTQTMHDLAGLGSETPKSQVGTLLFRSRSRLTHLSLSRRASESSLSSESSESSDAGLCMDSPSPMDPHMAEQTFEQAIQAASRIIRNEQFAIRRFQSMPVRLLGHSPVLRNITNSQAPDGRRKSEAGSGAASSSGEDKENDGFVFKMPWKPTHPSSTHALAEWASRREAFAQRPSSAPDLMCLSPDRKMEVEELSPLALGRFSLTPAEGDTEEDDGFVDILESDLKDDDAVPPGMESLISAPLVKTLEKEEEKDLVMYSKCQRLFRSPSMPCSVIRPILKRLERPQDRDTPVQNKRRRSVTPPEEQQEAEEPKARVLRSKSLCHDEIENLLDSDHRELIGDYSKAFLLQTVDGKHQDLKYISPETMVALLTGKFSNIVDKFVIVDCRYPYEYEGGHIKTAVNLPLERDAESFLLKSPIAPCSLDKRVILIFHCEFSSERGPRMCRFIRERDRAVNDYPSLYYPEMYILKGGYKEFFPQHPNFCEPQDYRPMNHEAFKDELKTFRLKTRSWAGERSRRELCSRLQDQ
Large screens that a line does not name were inactive. Most compounds without a hit are left out; they make up all but 6.8% or so of the library.

C=CCSC1=N/C(=C\C=C\c2ccco2)C(=O)S1	HER2 expr 66K 2.1
COC(=O)c1sc(NC(=O)c2ccco2)nc1C	none
Cc1ccc2oc(=O)n(CC(=O)O)c2c1	none
Cc1cc(C2C(C#N)=C(N)SC(N)=C2C#N)c(C)s1	M1 ag 3.3
CC1(c2ccc(Cl)cc2)NC(=O)N(CC(=O)N2CCCC2)C1=O (configuration not stated)	none
CC(C)C(=O)N(Cc1cc2ccccc2[nH]c1=O)C(C)(C)C	HER2 expr 66K -27
Cc1n[nH]c(C)c1S(=O)(=O)Nc1ccc2c(c1)OCCO2	M1 antagonist 2.35
COc1ccc(Cl)cc1C(=O)Nc1ccccc1N1CCN(C)CC1	HER2 expr 66K -18
COCCCN1C(=O)C(=O)/C(=C(/O)c2ccc(OCC(C)C)cc2)C1c1cccnc1 (configuration not stated)	HER2 expr 66K -21
CCc1ccc(-c2nc(CN3CCC(C(=O)NCCN(CC)c4ccccc4)CC3)c(C)o2)cc1	HER2 expr 66K -13
O=C(CN1C(=O)CCC1=O)Nc1nc(-c2ccc(Cl)s2)cs1	none
CCOc1ccc(C(C)=O)cc1Cn1nc(C(=O)O)c2ccccc2c1=O	none
CCOc1ccc(-c2cn(CCC#N)cn2)cc1	M1 antagonist 2.12
CC(C)COc1nc2ccccc2nc1C(C#N)C(=O)NC1CCCCC1 (configuration not stated)	none (no result: HEK293 NFkB inh)
O=C(CN1C(=O)c2ccccc2S1(=O)=O)NCCSC1CCCCC1	none
COC(=O)c1[nH]c2cc(OC)ccc2c1NC(=O)CCN1CCCCC1	none
COC(=O)c1[nH]c2ccc(Br)cc2c1NC(=O)C(C)N1CCN(C2CCCCC2)CC1 (configuration not stated)	HER2 expr 66K -4.8
CCOc1ccccc1NC(=O)N1CCCC1C(=O)Nc1ccc(NC(C)=O)cc1 (configuration not stated)	none
c1ccc(-n2nc3c(ccc4cnnc43)[nH]2)cc1	none
COCCN1CN=C(Nc2nc(C)c3ccc(C)cc3n2)NC1	M1 antagonist -7.3
CC1c2nc3ccccc3n2C(CC(=O)NCc2ccccn2)C(=O)N1Cc1ccccc1 (configuration not stated)	none
COc1ccc(C2CC(c3ccc(OC)cc3)n3nc(N)nc3N2)cc1 (configuration not stated)	none
O=C(Cn1cnc2ccccc21)OCC(=O)N1CCCc2ccccc21	M1 ag -2.4
O=C(NCc1ccccc1)c1noc2c1CCCCC2	none
CN1CCN(CCCNc2nc3ccccc3c3nc(-c4ccccc4)nn23)CC1	HER2 expr 66K -10.4
O=C(CCN1CCc2ccccc2C1)Nc1ccccc1F	none
CCCCOc1ccc(-c2nnn(CC(=O)Nc3ncc(CC(=O)OCC)s3)n2)cc1	M1 antagonist 2.5
CCN1CC=C2C(C#N)=C(N)C(C#N)(C#N)C(c3cc(Cl)ccc3Cl)C2C1 (configuration not stated)	M1 ag 35
CNC(=O)c1cc2c(=O)n3cc(C)ccc3nc2n(C(C)C)c1=N	M1 ag 16.8
Cn1nc(-c2ccccc2)c2nc3ccccc3nc21	M1 ag 133, M1 antagonist 4.53
CCCOc1ccc(N2CC(C(=O)NC(C)C)CC2=O)cc1 (configuration not stated)	none
CN(C)S(=O)(=O)c1ccc(C(=O)Nc2ccnn2C2CCCCC2)cc1	none
CCCCn1c2nc3ccccc3nc2c2c(=N)oc(C)nc21	M1 ag 3.9
CCOc1ccccc1Nc1nc(N)nc(CN(C)C2CCCCC2)n1	none
O=C(O)C1CCCN1c1ncnc2ccccc12 (configuration not stated)	none
CCCCC(C(=O)O)C(C)CC(=O)Nc1cccc(C(=O)O)c1 (configuration not stated)	HER2 expr 66K -21.9 (no result: HEK293 NFkB inh)
O=C(Cc1ccc(Cl)cc1)Nc1cccc(-c2nnc(-c3ccco3)o2)c1	none (no result: HEK293 NFkB inh)
COc1ccc(C2(C(=O)NCCCN(C)C)CCOCC2)cc1	none
CC(C)CC1N=C2c3ccccc3N=C(SCc3cc(=O)n4ccccc4n3)N2C1=O (configuration not stated)	none (no result: M1 ag, M1 antagonist)
CCCCC(CC)Cn1c2nc3ccccc3nc2c2c(=N)oc(C)nc21 (configuration not stated)	HER2 expr 66K 0.9
CCOc1ccc2nc(N3CCCC(C(=O)N4CCN(CC)CC4)C3)sc2c1 (configuration not stated)	none
O=C1CC(Sc2nnc(-c3ccccc3O)o2)C(=O)N1c1ccccc1 (configuration not stated)	HER2 expr 66K -12.7
CCCc1[nH]nc2c1C(c1cccnc1)C(C#N)=C(N)O2 (configuration not stated)	none
CCCn1nc(Oc2nc(SC)nc(N(C)C)n2)ccc1=O	M1 antagonist 2.03 (no result: HEK293 NFkB inh)
Cc1nc(NC(=O)c2ccco2)sc1C(=O)Nc1ccc(Br)cc1	HER2 expr 66K -3.0
CCSc1nnc(-c2ccc(Cl)cc2Cl)o1	M1 antagonist 1.97
O=C(c1ccco1)c1cn(CC(=O)N2CCCCC2)c2ccccc12	none
Cn1c(SC2=CS(=O)(=O)c3ccccc32)nc2ccccc21	HER2 expr 66K -22
O=C(c1ccco1)N1CCN(c2cc(=O)n(C3CCCCC3)c(=O)[nH]2)CC1	Cdc25B block 64.8
COc1ccc(C2N=C(c3ccccc3)C(C)(C)N2O)cc1OC (configuration not stated)	none
Cn1c(=O)oc2cc(S(=O)(=O)NCCC(=O)NC3CCCC3)ccc21	MKP-1 inh 51.5
Cc1sccc1C1C(C#N)=C(N)SC(N)=C1C#N	M1 ag 130 (no result: HEK293 NFkB inh)
CC1(C)CC(=O)C=C(NCC(=O)O)C1	none
O=C1OCCC1Sc1nnc(-c2ccccc2)o1 (configuration not stated)	none (no result: M1 ag, M1 antagonist)
CCSCCOC(=O)C1=C(C)NC2=C(C(=O)CCC2)C1c1coc2ccccc2c1=O (configuration not stated)	MKP-1 inh 50.1
CCC(c1nnnn1C(C)(C)C)N1CCN(c2cc(Cl)ccc2C)CC1 (configuration not stated)	none
COc1cccc(C2C(C(=O)OCc3ccccc3)=C(C)Nc3ncnn32)c1OC (configuration not stated)	none
COc1cc(-c2nc3ccccn3c2NCC2CCCO2)ccc1O (configuration not stated)	M1 ag 3.3
CCOC(=O)c1c(-c2cccs2)csc1NC(=O)c1ccco1	HER2 expr 66K -28.0
Cc1[nH]nc2c1C(C1CC=CCC1)C(C#N)=C(N)O2 (configuration not stated)	HER2 expr 66K -10
O=C(c1ccc2c(=O)n(C3CCCC3)c(=S)[nH]c2c1)N1CCN(C2CCCCC2)CC1	MKP-1 inh 52.3
CC1CC(C)CN(c2nc3c(c(=O)n(C)c(=O)n3C)n2C)C1 (configuration not stated)	none
COc1ccc(N2C(=O)CC(Sc3nnc(-c4ccccc4)o3)C2=O)cc1 (configuration not stated)	HER2 expr 66K -18.1

Screening results from PubChem.
